Measurements from ChEMBL document CHEMBL1122050, “Synthesis of prostanoids with bicyclo[2.2.1]heptane, bicyclo[3.1.1]heptane, and bicyclo[2.2.2]octane ring systems. Activities of 15-hydroxy epimers on human platelets” (J Med Chem, 1982).
Activity calls are given as the source filed them.

How the values were obtained:
[1] = species on record: Homo sapiens; assay: Compound was evaluated for aggregation properties on human platelets at 15 uM; Reversible; assay type: functional
Summary of the method: (§1)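 Citrated human platelet-rich plasma mixed with Krebs solution and 0.9% NaCl, preincubated 2 min at 37 °C. Aggregation recorded in a Born-type aggregometer. The value is the concentration giving a primary aggregation response of 20 chart-recorder units; irreversible aggregation corresponds to 80–90 units. Each value is the mean of single determinations on PRP from at least three donors.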

[2] = species on record: Homo sapiens; assay: Compound was evaluated for aggregation properties on human platelets at 10/1.5 uM (Dose ratio defined as the ratio of the concentrations of the agonist producing recorder unit responses in the presence and in the absence of the inhibitor); Inhi bition
[3] = species on record: Homo sapiens; assay: Compound was evaluated for aggregation properties on human platelets at 0.14 uM; Irreversible; assay type: functional; summary of the method: as §1
[4] = species on record: Homo sapiens; assay: Compound was evaluated for aggregation properties on human platelets at 6.2 uM; Irreversible; assay type: functional; summary of the method: as §1
[5] = species on record: Homo sapiens; assay: Compound was evaluated for aggregation properties on human platelets at 20 uM (highest concentration tested); Shape change only; assay type: functional, organism-based
[6] = species on record: Homo sapiens; assay: Compound was evaluated for aggregation properties on human platelets at 10/1.4 uM (Dose ratio defined as the ratio of the concentrations of the agonist producing recorder unit responses in the presence and in the absence of the inhibitor); Inhibition; assay type: functional
[7] = species on record: Homo sapiens; assay: Compound was evaluated for aggregation properties on human platelets at 80 uM (highest concentration tested); No effect; assay type: functional, organism-based
[8] = species on record: Homo sapiens; assay: Compound was evaluated for aggregation properties on human platelets at 10/2.9 uM (Dose ratio defined as the ratio of the concentrations of the agonist producing recorder unit responses in the presence and in the absence of the inhibitor); Inhibition; assay type: functional
[9] = species on record: Homo sapiens; assay: Compound was evaluated for aggregation properties on human platelets at 0.23 uM; Irreversible.; assay type: functional; summary of the method: as §1
[10] = species on record: Homo sapiens; assay: Compound was evaluated for aggregation properties on human platelets at 20 uM (highest concentration tested); No effect; assay type: functional, organism-based
[11] = species on record: Homo sapiens; assay: Compound was evaluated for aggregation properties on human platelets at 80 uM (highest concentration tested); Shape change only; assay type: functional, organism-based
[12] = species on record: Homo sapiens; assay: Compound was evaluated for aggregation properties on human platelets at 10 uM (highest concentration tested); No effect; assay type: functional, organism-based
[13] = species on record: Homo sapiens; assay: Compound was evaluated for aggregation properties on human platelets at 1.3 uM; Irreversible; assay type: functional; summary of the method: as §1
[14] = species on record: Homo sapiens; assay: Compound was evaluated for aggregation properties on human platelets at 0.26 uM; Irreversible; assay type: functional; summary of the method: as §1
[15] = species on record: Homo sapiens; assay: Compound was evaluated for aggregation properties on human platelets at 3.5 uM; Irreversible; assay type: functional; summary of the method: as §1
[16] = species on record: Homo sapiens; assay: Compound was evaluated for aggregation properties on human platelets at 0.72 uM; Irreversible; assay type: functional; summary of the method: as §1
[17] = species on record: Homo sapiens; assay: Compound was evaluated for aggregation properties on human platelets at 0.19 uM; Irreversible; assay type: functional; summary of the method: as §1
[18] = species on record: Homo sapiens; assay: Compound was evaluated for aggregation properties on human platelets at 0.31 uM; Irreversible; assay type: functional; summary of the method: as §1
[19] = species on record: Homo sapiens; assay: Compound was evaluated for aggregation properties on human platelets at 10/1.3 uM (Dose ratio defined as the ratio of the concentrations of the agonist producing recorder unit responses in the presence and in the absence of the inhibitor); Inhibition; assay type: functional
[20] = species on record: Homo sapiens; assay: Compound was evaluated for aggregation properties on human platelets at 5 uM; Reversible; assay type: functional; summary of the method: as §1
[21] = species on record: Homo sapiens; assay: Compound was evaluated for aggregation properties on human platelets at 1.7 uM; Irreversible; assay type: functional; summary of the method: as §1
[22] = species on record: Homo sapiens; assay: Compound was evaluated for aggregation properties on human platelets at 2.5/4.8 uM (Dose ratio defined as the ratio of the concentrations of the agonist producing recorder unit responses in the presence and in the absence of the inhibitor); In hibition; assay type: functional, organism-based
[23] = species on record: Homo sapiens; assay: Compound was evaluated for aggregation properties on human platelets at 10/25 uM (Dose ratio defined as the ratio of the concentrations of the agonist producing recorder unit responses in the presence and in the absence of the inhibitor); Inhi bition; assay type: functional, organism-based

**Q.** How did the Aggregation response [1] turn out when `CCCCC[C@H](O)/C=C/[C@H]1C2CCC(C2)[C@@H]1C/C=C\CCCC(=O)O` (some centres undefined) was run?
**A.** Reversible

**Q.** How did the Aggregation response [2] turn out when `CCCCC[C@@H](O)/C=C/[C@H]1C2CCC(C2)[C@@H]1C/C=C\CCCC(=O)O` (some centres undefined) was run?
**A.** Inhibition

**Q.** How did the Aggregation response [3] turn out when `O=C(O)CCC/C=C\C[C@H]1C2CCC(C2)[C@@H]1/C=C/[C@@H](O)COc1ccc(F)cc1` (some centres undefined) was run?
**A.** Irreversible

**Q.** With `CCCCC[C@](C)(O)/C=C/[C@H]1C2CCC(C2)[C@@H]1C/C=C\CCCC(=O)O` (some centres undefined) as the compound, how does the Aggregation response [4] read?
**A.** Irreversible

**Q.** How did the Aggregation response [5] turn out when `CCCCC[C@@H](O)/C=C/[C@H]1C2COC(C2)[C@@H]1C/C=C\CCCC(=O)O` (some centres undefined) was run?
**A.** Shape change only

**Q.** `CCCCC[C@@H](O)/C=C/[C@H]1C2CC([C@@H]1C/C=C\CCCC(=O)O)C2(C)C` (some centres undefined) was tested. Which Aggregation response [6] did it give?
**A.** Inhibition

**Q.** With `O=C(O)CCC/C=C\C[C@H]1C2C=CC(C2)[C@@H]1/C=C/[C@H](O)CCc1ccc(Cl)cc1` (some centres undefined) as the compound, how does the Aggregation response [7] read?
**A.** inactive

**Q.** `CCCCC[C@@H](O)/C=C/[C@H]1C2CCC(CC2)[C@@H]1C/C=C\CCCC(=O)O` was tested. Which Aggregation response [8] did it give?
**A.** Inhibition

**Q.** For `CCCCC[C@H](O)/C=C/[C@H]1C2CC(CO2)[C@@H]1C/C=C\CCCC(=O)O` (some centres undefined), which Aggregation response [9] is on record?
**A.** Irreversible

**Q.** `CCCCCC(=O)/C=C/[C@H]1C2COC(C2)[C@@H]1C/C=C\CCCC(=O)O` (some centres undefined) was tested. Which Aggregation response [10] did it give?
**A.** inactive

**Q.** Which Aggregation response [11] does the source give for `O=C(O)CCC/C=C\C[C@H]1C2C=CC(C2)[C@@H]1/C=C/[C@@H](O)CCc1ccc(Cl)cc1` (some centres undefined) here?
**A.** Shape change only

**Q.** For `O=C(O)CCC/C=C\C[C@H]1C2C=CC(C2)[C@@H]1/C=C/C(=O)COc1ccc(F)cc1` (some centres undefined), which Aggregation response [12] is on record?
**A.** inactive

**Q.** Which Aggregation response [13] does the source give for `O=C(O)CCC/C=C\C[C@H]1C2CCC(C2)[C@@H]1/C=C/[C@H](O)COc1ccc(F)cc1` (some centres undefined) here?
**A.** Irreversible

**Q.** For `CCCCC[C@H](O)/C=C/[C@H]1C2COC(C2)[C@@H]1C/C=C\CCCC(=O)O` (some centres undefined), which Aggregation response [14] is on record?
**A.** Irreversible

**Q.** How did the Aggregation response [13] turn out when `CCCCC[C@H](O)/C=C/[C@H]1C2CCC(CC2)[C@@H]1C/C=C\CCCC(=O)O` was run?
**A.** Irreversible

**Q.** `O=C(O)CCC/C=C\C[C@H]1C2CCC(C2)[C@@H]1/C=C/[C@H](O)COc1ccc(Cl)cc1` (some centres undefined) was tested. Which Aggregation response [15] did it give?
**A.** Irreversible

**Q.** Which Aggregation response [16] does the source give for `O=C(O)CCC/C=C\C[C@H]1C2CCC(C2)[C@@H]1/C=C/[C@@H](O)COc1ccc(Cl)cc1` (some centres undefined) here?
**A.** Irreversible

**Q.** For `O=C(O)CCC/C=C\C[C@H]1C2C=CC(C2)[C@@H]1/C=C/[C@@H](O)COc1ccc(F)cc1` (some centres undefined), which Aggregation response [17] is on record?
**A.** Irreversible

**Q.** For `CC1(C)C2CC1[C@H](C/C=C\CCCC(=O)O)[C@H]2/C=C/[C@@H](O)COc1ccc(F)cc1` (some centres undefined), which Aggregation response [18] is on record?
**A.** Irreversible

**Q.** How did the Aggregation response [19] turn out when `CCCCC[C@@](C)(O)/C=C/[C@H]1C2CCC(C2)[C@@H]1C/C=C\CCCC(=O)O` (some centres undefined) was run?
**A.** Inhibition

**Q.** For `CC1(C)C2CC1[C@H](C/C=C\CCCC(=O)O)[C@H]2/C=C/[C@H](O)COc1ccc(F)cc1` (some centres undefined), which Aggregation response [20] is on record?
**A.** Reversible

**Q.** For `O=C(O)CCC/C=C\C[C@H]1C2C=CC(C2)[C@@H]1/C=C/[C@H](O)COc1ccc(F)cc1` (some centres undefined), which Aggregation response [21] is on record?
**A.** Irreversible

**Q.** How did the Aggregation response [22] turn out when `CCCCC[C@H](O)/C=C/[C@H]1C2CC([C@@H]1C/C=C\CCCC(=O)O)C2(C)C` (some centres undefined) was run?
**A.** Inhibition

**Q.** And the Aggregation response [23]?
**A.** Inhibition
